Where “and” joins values, the source holds several entries; their conditions need not be identical. Equal entries are not always repeated.
Legend:
P. aeruginosa PAO1 [1] = assay: In vitro post-antibiotic effect; format: cell-based, Pseudomonas aeruginosa; conditions: 1 h exposure, 1:1000 dilution
Summary of the method: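 Drug removed by 1:1000 dilution into pre-warmed medium. Regrowth at 37 °C counted immediately and hourly for 8 h (detection limit 1 log10 CFU/mL). Triplicate independent occasions; mechanistic PD model fitted.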

[2] = system: P. aeruginosa PAO1 MexABCDXY− (N150); assay: MIC by broth microdilution, efflux-deficient strain; format: cell-based, Pseudomonas aeruginosa; conditions: 24 h, 37 °C; listed as F
[3] = Plasma protein binding, equilibrium dialysis, human; format: in vitro ADME; conditions: 50 μM
[4] = system: P. aeruginosa strain PAO1; assay: Neutropenic mouse thigh infection model, single dose time course; format: in vivo, CD-1 mice; conditions: resistance emergence test
P. aeruginosa PAO1 [5] = assay: MIC by broth microdilution, wild-type strain; format: cell-based, Pseudomonas aeruginosa; conditions: 24 h, 37 °C; listed as F
P. aeruginosa cells = assay: Killing kinetics; format: cell-based, Pseudomonas aeruginosa; conditions: 37°C; linear regression after 1 hr lag
[6] = Plasma protein binding, equilibrium dialysis, mouse; format: in vitro ADME; conditions: 50 μM

COc1ccc(-c2ccn(CC[C@](C)(C(=O)NO)S(C)(=O)=O)c(=O)c2)c(F)c1 [Compound 6]
PAE at 4x MIC (P. aeruginosa PAO1 [1]): 1.26 h
PAE at 8x MIC (P. aeruginosa PAO1 [1]): 1.67 h
PAE at 16x MIC (P. aeruginosa PAO1 [1]): 1.93 h
P.ae MIC PAO1 MexABCDXY− [2]: 0.0075 μg/ml and 0.018 μM
free fraction (fu) [3]: 0.28
CFU from 24 h timepoints on selective media (4× MIC) [4]: no CFU were obtained
P.ae MIC PAO1 (P. aeruginosa PAO1 [5]): 0.25 μg/ml and 0.61 μM
maximum killing rate (P. aeruginosa cells): 2.8 log10 CFU/hr
free fraction (fu) [6]: 0.41

Reference: article PMC4536915 (Nature chemical biology, 2015)
